Source: PubChem BioAssay
IDH1 mut inh: inhibitors of human IDH1 R132H | O75874 | IDH1 R132H reductase, diaphorase/resazurin fluorescence, 60 min | inhibition, % at 10 µM | 0.18% of 70,000 active; in the data active means inhibition above about 34%; inconclusive means no clear call, values can overlap the other calls; inactive means below about 11%
Target sequence (O75874 whole entry R132H): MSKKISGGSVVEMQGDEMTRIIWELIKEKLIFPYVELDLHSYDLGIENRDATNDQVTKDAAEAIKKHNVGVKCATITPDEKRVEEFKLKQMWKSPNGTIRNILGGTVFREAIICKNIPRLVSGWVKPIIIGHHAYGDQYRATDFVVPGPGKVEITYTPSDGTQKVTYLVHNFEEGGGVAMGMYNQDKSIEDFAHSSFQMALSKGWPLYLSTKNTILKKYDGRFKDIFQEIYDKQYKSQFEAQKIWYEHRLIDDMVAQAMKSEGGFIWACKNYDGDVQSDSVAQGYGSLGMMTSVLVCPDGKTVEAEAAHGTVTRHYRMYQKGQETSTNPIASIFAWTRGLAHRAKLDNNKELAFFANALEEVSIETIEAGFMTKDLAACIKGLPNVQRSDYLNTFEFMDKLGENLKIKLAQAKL
GASC1 inh: blocks human GASC-1 (KDM4C) demethylase activity; 0.15% of 96,000 active; GST-KDM4C 2-372, H3K9me3 peptide, LANCE TR-FRET; inhibition, % at 12.5 µM; Q9H3R0; AID 720574;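 active means mean replicate inhibition above about 25%, with at least 55% of replicates also reaching it, limit read from the data, passing the limit was not always enough; inconclusive means only one of those two conditions met; inactive means neither condition met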
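System: N-terminal GST-fused human GASC-1 (KDM4C) fragment, residues 2-372 / Amount: 10 nM GST-KDM4C in enzyme reaction / Also added: H3K9me3 peptide with Fe(II)/2OG / Times: 30 min demethylation and 1 h detection at room temperature / Signal: LANCE TR-FRET / Read-out basis: Fall in 671/618 emission ratio as inhibition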
Pf Dd2 growth: blocks growth of Plasmodium falciparum Dd2 parasites; P. falciparum Dd2 growth, SYBR Green, 72 h; active compounds read low; activity change, % at 10 µM; 2.3% of 94,000 active; in the data active means activity change below about -80%; inconclusive means no clear call, values can overlap the other calls
T cruzi growth-1: inhibitors of T. cruzi proliferation; 5.9% of 77,000 active; T. cruzi beta-gal in NIH3T3, GalScreen luminescence, 90 h; inhibition, % at 8.34 µM;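 active means mean inhibition above about 93%, with at least 55% of replicates each passing it, limit read from the data, passing the limit was not always enough; inconclusive means only one of those two conditions holds; inactive means neither condition holds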
T cruzi growth-2: inhibitors of T. cruzi proliferation; shares compounds with T cruzi growth-1; T. cruzi beta-gal in NIH3T3, GalScreen luminescence, 90 h; inhibition, % at 8.35 µM; 72% of 5,600 active;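 active means mean replicate inhibition above about 95% and at least 55% of replicates individually reaching it, limit read from the data; inconclusive means only one of the two criteria is met; inactive means neither criterion is met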
T cruzi growth-3: inhibitors of T. cruzi proliferation; shares compounds with T cruzi growth-1; T. cruzi beta-gal in NIH3T3, GalScreen luminescence, 90 h; inhibition, % at 2.09 µM; 21% of 5,600 active; AID 651740;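 active means mean inhibition above about 95%, with at least 55% of replicates also reaching it, limit read from the data; inconclusive means meets just one of the two conditions; inactive means meets neither condition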
NIH3T3 tox: NIH/3T3 (mouse) viability loss; 14% of 5,600 active; shares compounds with T cruzi growth-1; cytotoxicity (signal decrease), % at 8.35 µM; NIH/3T3 viability, CellTiter-Glo ATP luminescence, 90 h; AID 651742;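 active means mean signal decrease across replicates above about 35% based on untreated-well scatter, with enough replicates individually passing, limit read from the data; inconclusive means no rule stated though some were filed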
NIH3T3 tox 2: NIH/3T3 (mouse) viability loss | 56% of 5,600 active | shares compounds with T cruzi growth-1 | inhibition, % at 24.9 µM | AID 651744 | NIH/3T3 viability, CellTiter-Glo ATP luminescence, 90 h;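 active means mean loss of cell viability signal at or above a set limit, and enough replicates individually reaching it; inconclusive means meets only the mean limit or only the replicate share; inactive means meets neither condition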
Hits are given with their value; – = inactive; ? = inconclusive; · = no result given. In the library only some 5.8% were active in any assay of this set; here they are far more common.

SMILES | IDH1 mut inh | GASC1 inh | Pf Dd2 growth | T cruzi growth-1 | T cruzi growth-2 | T cruzi growth-3 | NIH3T3 tox | NIH3T3 tox 2
CCCN(C)C[C@H]1OCCCC[C@H](C)Oc2ccc(NC(=O)Nc3ccc4c(c3)OCO4)cc2C(=O)N([C@@H](C)CO)C[C@@H]1C | · | – | · | – | · | · | · | ·
COCC(=O)N1[C@@H](C#N)[C@H](c2ccc(C#Cc3ccccc3F)cc2)[C@@H]1CO | · | – | – | 101 | 103 | – | – | –
C[C@H]1CN([C@@H](C)CO)S(=O)(=O)c2ccc(C#Cc3ccccn3)cc2O[C@H]1CN(C)Cc1ccccc1 | – | – | – | 113 | 109 | – | – | –
C[C@@H]1CCCCO[C@H](CN(C)S(=O)(=O)c2ccc(F)cc2)[C@H](C)CN([C@@H](C)CO)C(=O)c2cc(NC(=O)Nc3ccc(F)cc3)ccc2O1 | · | – | – | ? | 100 | – | – | –
O=C(Nc1cccc(F)c1)N1CCCCN2[C@H](CO)[C@@H](c3ccc(C#Cc4cccnc4)cc3)[C@@H]2C1 | · | – | – | 105 | 109 | ? | – | 81
O=C(NC1CCCC1)N1CCCCN2[C@H](CO)[C@@H](c3ccc(-c4ccccc4)cc3)[C@H]2C1 | · | – | – | – | · | · | · | ·
C[C@@H]1CN([C@@H](C)CO)S(=O)(=O)c2ccc(C#Cc3ccccc3)cc2O[C@H]1CN(C)S(=O)(=O)c1ccccc1F | – | – | ? | 124 | 109 | – | 41 | 47
C[C@H](CO)N1C[C@H](C)[C@H](CN(C)S(=O)(=O)c2ccccc2F)OCc2ccccc2-c2c(n(C)c3ccccc23)C1=O | – | – | -87 | 99 | 104 | – | 44 | 97
C[C@H]1CN([C@@H](C)CO)S(=O)(=O)c2ccc(C#CCN(C)C)cc2O[C@@H]1CN(C)S(=O)(=O)c1cccc(F)c1 | – | – | – | · | · | · | · | ·
Cc1ccc(S(=O)(=O)Nc2ccc3c(c2)C(=O)N([C@@H](C)CO)C[C@H](C)[C@@H](CN(C)S(=O)(=O)c2ccccc2)OCCCC[C@H](C)O3)cc1 | · | – | – | 102 | 109 | – | – | –
CC1CC(NC(=S)NC2CC3C=CC2C3)CC(C)(C)C1 (stereo unspecified) | – | · | · | · | · | · | · | ·
O=C(C[C@H]1CC[C@H]2[C@@H](COC[C@@H](O)CN2Cc2cccc(-c3ccncc3)c2)O1)N1CCCCC1 | · | – | – | 109 | – | – | – | –
CNC[C@@H]1OCCCC[C@@H](C)Oc2ccc(NC(=O)CCCN(C)C)cc2C(=O)N([C@H](C)CO)C[C@@H]1C | · | – | – | – | · | · | · | ·
C[C@@H]1CCCCO[C@@H](CN(C)CC2CC2)[C@H](C)CN([C@@H](C)CO)C(=O)c2cc(NC(=O)Nc3ccc4c(c3)OCO4)ccc2O1 | – | – | – | – | · | · | · | ·
Cc1ccc(-c2cnc3c(c2)C(=O)N([C@H](C)CO)C[C@@H](C)[C@H](CN(C)S(C)(=O)=O)O3)cc1 | – | – | – | · | · | · | · | ·
C[C@@H]1CCCCO[C@H](CN(C)S(=O)(=O)c2ccc(F)cc2)[C@@H](C)CN([C@H](C)CO)C(=O)c2cc(NC(=O)Nc3ccc(C(F)(F)F)cc3)ccc2O1 | – | · | – | 103 | 109 | – | – | 51
COCC(=O)N1CCCCN2[C@H](CO)[C@H](c3ccc(-c4ccc(OC)cc4)cc3)[C@@H]2C1 | · | – | – | 103 | – | – | – | 32
C[C@H](CO)N1C[C@H](C)[C@@H](CN(C)C(=O)Nc2ccc(C(F)(F)F)cc2)Oc2ncc(C3=CCCC3)cc2C1=O | · | – | – | 102 | 103 | – | – | 74
CN(C)C(=O)C[C@@H]1C[C@@H]2c3cc(NC(=O)C4CCOCC4)ccc3O[C@@H]2[C@H](CO)O1 | – | – | – | – | · | · | · | ·
C[C@H](NC(=O)C[C@@H]1C[C@H]2c3cc(N(C)C)ccc3O[C@H]2[C@H](CO)O1)c1ccccc1 | – | – | – | – | · | · | · | ·
C[C@@H]1CN([C@H](C)CO)C(=O)Cc2cc(N(C)C)ccc2O[C@@H]1CN(C)Cc1ccc(C(F)(F)F)cc1 | – | – | – | – | · | · | · | ·
C[C@H]1CN([C@@H](C)CO)C(=O)c2cc(C#CC3(O)CCCC3)cnc2O[C@H]1CN(C)C(=O)Nc1ccc2c(c1)OCO2 | · | – | – | · | · | · | · | ·
COc1ccc(CN(C)C[C@H]2OCCCC[C@@H](C)Oc3ccc(NC(=O)Nc4ccc(F)cc4)cc3C(=O)N([C@@H](C)CO)C[C@H]2C)cc1 | · | – | – | – | · | · | · | ·
COc1ccc(S(=O)(=O)N(C)C[C@@H]2OCCCC[C@H](C)Oc3ccc(NC(=O)Nc4ccccc4)cc3C(=O)N([C@@H](C)CO)C[C@@H]2C)cc1 | – | – | -86 | ? | 105 | – | – | –
CN(C)CC(=O)N1[C@H](CO)[C@@H](c2ccc(C#CC3CCCCC3)cc2)[C@@H]1C#N | · | – | – | 99 | 102 | – | – | 106
SMILES | IDH1 mut inh | GASC1 inh | Pf Dd2 growth | T cruzi growth-1 | T cruzi growth-2 | T cruzi growth-3 | NIH3T3 tox | NIH3T3 tox 2
CNC[C@@H]1Oc2cc(C#Cc3ccccn3)ccc2S(=O)(=O)N([C@@H](C)CO)C[C@H]1C | – | – | – | 105 | 107 | – | – | –
CNC[C@H]1OCCCC[C@H](C)Oc2ccc(NC(=O)Nc3cccc4ccccc34)cc2C(=O)N([C@H](C)CO)C[C@@H]1C | – | – | – | – | · | · | · | ·
Cc1noc(C)c1S(=O)(=O)N(C)C[C@@H]1OCCCC[C@@H](C)Oc2ccc(NC(=O)Nc3ccc4c(c3)OCO4)cc2C(=O)N([C@@H](C)CO)C[C@@H]1C | · | – | – | – | · | · | · | ·
CC(C)NC(=O)N(C)C[C@@H]1Oc2ncc(C#Cc3ccccc3F)cc2C(=O)N([C@@H](C)CO)C[C@H]1C | · | – | – | 101.7 | – | – | – | 61.4
C[C@H]1CN([C@@H](C)CO)C(=O)c2c(c3ccccc3n2C)-c2ccccc2CO[C@H]1CN(C)Cc1ccccc1C(F)(F)F | · | – | – | · | · | · | · | ·
COc1ccc(S(=O)(=O)N(C)C[C@@H]2Oc3cc(C#CC4CC4)ccc3S(=O)(=O)N([C@H](C)CO)C[C@@H]2C)cc1 | – | – | – | 109.0 | 104.3 | – | – | 25.3
C[C@H]1CCCCO[C@@H](CN(C)C(=O)Nc2cccc3ccccc23)[C@@H](C)CN([C@@H](C)CO)C(=O)c2cc(NC(=O)Cc3ccccc3)ccc2O1 | – | – | -92 | 102 | 115 | – | – | –
COc1ccc(NC(=O)Nc2ccc3c(c2)C(=O)N([C@@H](C)CO)C[C@H](C)[C@@H](CN(C)S(=O)(=O)c2ccc(OC)cc2)OCCCC[C@H](C)O3)cc1 | · | – | – | ? | 108 | – | – | –
CC(NS(=O)(=O)c1ccc(Br)cc1)C(=O)Nc1cccc(C(F)(F)F)c1 (stereo unspecified) | – | · | · | · | · | · | · | ·
C[C@@H]1CN([C@@H](C)CO)S(=O)(=O)c2ccc(-c3ccncc3)cc2O[C@H]1CN(C)C(=O)Nc1ccc(C(F)(F)F)cc1 | – | – | – | – | · | · | · | ·
